“Also recorded” adds a separate entry of the source.
System: sperm–egg plasma membrane adhesion and fusion (zona-free eggs, acrosome-reacted sperm)
Assay: In vitro sperm–egg adhesion and fusion assay with active site peptides
Type: cell-based, mouse
Conditions: peptide 500 μM, Fig. 2, FI and FR taken together
In short: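 Mice superovulated with 10 IU PMSG and 5 IU hCG 48 h apart. Metaphase II eggs collected ~12 h post-hCG, cumulus removed with hyaluronidase, zonae with chymotrypsin, then DAPI-preloaded. Peptide added 30 min before capacitated, acrosome-reacted sperm (2–4 × 10^4/ml final) and present throughout. Coincubated 30 min, 37 °C, 5% CO2, Whittingham's/3% BSA. Scored sperm bound/egg, FI and FR; 43–82 eggs per peptide.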

With SVDECDLL [ADAM 5 peptide] the “inhibition of sperm–egg binding and fusion (stated jointly)” value was “essentially no inhibition; also recorded: did not inhibit”.

From paper PMC2139869 (The Journal of Cell Biology, 1997)
